Compound activity: PubChem BioAssay, Broad Institute
Rows were chosen to be rich in hits. Some 2.2% of all compounds tested hit in one or more screens of this group.
CAL PDZ FP-1: blocks peptide binding to human CAL PDZ domain. purified CAL PDZ, TMR-peptide fluorescence polarization, 1 h. inhibition, % at 20 µM. 0.02% of 330,000 active. Q9HD26. AID 504414;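 active = highest replicate inhibition of at least 40%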
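Test system: purified CerCALP PDZ construct; Compound dosing: one concentration, 20 µM compound; Also added: TMR-labelled reporter peptide T*-PRC34 bound in PDZ groove; Read-out: inhibition from polarization loss; Controls: unlabelled peptide and DMSO controls; Signal: FP readout, S and P plane fluorescence; Incubation: 1 h at RT.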
CAL PDZ FP-2: inhibitors of human CAL PDZ peptide binding; Q9HD26; purified CAL PDZ, TMR-peptide fluorescence polarization, 1 h; inhibition, % at 24.9 µM; 0.92% of 300,000 active;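 active = mean inhibition of at least 30% with at least half of replicates also reaching 30%; inconclusive = no clear call, values can overlap the other calls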
DYRK1A inh: blocks rat Dyrk1A kinase activity. ADP-Glo luminescence, NFATc1 peptide. inhibition, % at 12.5 µM. 0.43% of 310,000 active. AID 504441; in the data active = inhibition above about 50%
Rtt109 Vps75: blocks Candida albicans Rtt109/Vps75 acetyltransferase activity; inhibition, % at 34.9 µM; 0.16% of 330,000 active; AID 540336; purified Rtt109/Vps75, ThioGlo CoA-SH fluorescence, 4 h; Q5AAJ8;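 active = inhibition of at least 50% in every replicate; inconclusive = best replicate reaches 50% inhibition but some replicates fall short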
dFosB activator: mouse delta FosB homodimer activation. activation, % at 25 µM. 0.99% of 340,000 active. purified delta FosB, TAMRA-CDK5 oligo fluorescence polarization; percent of positive-control signal above neutral wells;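 active = mean activation above about 17%, with every replicate also reaching it, limit read from the data, passing the limit was not always enough; inconclusive = only one of the two conditions met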
CDK5 p35 inh: blocks human CDK5/p35 kinase activity. Recombinant CDK5/p35, ADP-Glo luminescence, 60 min. inhibition, % at 10 µM. 0.01% of 330,000 active;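 active = highest replicate inhibition of at least 50% and at least 75% of replicates reaching 50%; inconclusive = only one of the two criteria met; inactive = both criteria failed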
Target sequence (Q00535 whole entry, looked up): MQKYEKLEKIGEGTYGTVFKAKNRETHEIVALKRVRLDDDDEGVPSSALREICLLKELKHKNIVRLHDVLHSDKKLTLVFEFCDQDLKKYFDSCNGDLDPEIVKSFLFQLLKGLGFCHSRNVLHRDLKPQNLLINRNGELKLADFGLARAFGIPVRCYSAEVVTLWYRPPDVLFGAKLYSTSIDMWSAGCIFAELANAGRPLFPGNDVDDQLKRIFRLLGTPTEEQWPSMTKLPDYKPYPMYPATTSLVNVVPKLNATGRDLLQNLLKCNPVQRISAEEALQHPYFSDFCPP
Target sequence (Q15078 whole entry, looked up): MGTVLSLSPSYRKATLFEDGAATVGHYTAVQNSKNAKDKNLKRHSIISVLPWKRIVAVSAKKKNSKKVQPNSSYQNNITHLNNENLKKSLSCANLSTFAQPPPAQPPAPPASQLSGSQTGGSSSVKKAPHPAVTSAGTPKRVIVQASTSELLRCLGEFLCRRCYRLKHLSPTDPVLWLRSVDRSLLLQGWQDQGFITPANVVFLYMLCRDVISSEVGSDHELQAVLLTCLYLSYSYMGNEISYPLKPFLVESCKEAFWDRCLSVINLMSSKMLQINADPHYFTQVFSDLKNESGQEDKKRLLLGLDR
Hits are given with their value; - = inactive; ? = inconclusive; . = no result shown; + = active, no number.

SMILES	CAL PDZ FP-1	CAL PDZ FP-2	DYRK1A inh	Rtt109 Vps75	dFosB activator	CDK5 p35 inh
COc1ccc(OC)c2sc(N(CCN(C)C)C(=O)/C=C/c3cccs3)nc12	-	-	-	-	40.0	-
O=C(CN1CCCC1)Nc1cc(C(F)(F)F)ccc1Cl	-	-	-	-	-	-
C=C1[C@H](C)CN[C@H]1CCO	-	-	-	-	-	-
CC(C)NC(=O)COc1coc(CN2CCN(c3ccccc3F)CC2)cc1=O	-	60	-	-	-	-
CC(=O)c1cccc(CN2CCC(n3nccc3NC(=O)CCCc3ccccc3)CC2)c1	-	-	-	-	-	-
CCN1CCc2c(sc(NC(=O)Cc3ccccc3)c2C(N)=O)C1	-	.	-	-	-	-
CC(=O)Nc1ccc(S(=O)(=O)Oc2ccc(/C=C3\SC(N)=NC3=O)cc2)cc1	-	-	-	-	130.2	-
Cc1ccc(-n2nc(C)c(C(=O)Nc3cccc(C(=O)NC4CC4)c3)n2)c(C)c1	-	.	-	-	-	-
CCOc1ccc(OCC(=O)Nc2ccc(N3CCCCC3)cc2)cc1	-	-	-	-	-	-
O=[N+]([O-])c1cc(-c2nc3nc4ccccc4nc3n2CCc2ccccc2)cc([N+](=O)[O-])c1	-	.	-	-	-	-
CC(O)CNCCNCc1cccs1 (stereo not given)	-	47	-	-	-	-
O=C(O)CSCC(=O)Nc1cc(C(F)(F)F)ccc1Cl	-	-	.	66	-	-
CC(OC(=O)c1ccc(NC(=O)CC#N)cc1)C(=O)NC(=O)NC1CCCCC1 (stereo not given)	-	.	-	-	58.2	-
COC(=O)Nc1ccc(S(=O)(=O)N2CCCCC2)cc1	-	-	-	.	-	-
O=C(CCc1nc(-c2ccc(Cl)cc2)no1)NC1CCCCC1	.	-	-	-	-	-
CN1CCN(c2nc3c(c(=O)[nH]c(=O)n3C)n2Cc2ccccc2F)CC1	-	51.5	-	-	-	-
Cc1cc(NC(=O)NC(=O)c2ccccc2NC(=O)C(C)N)ccc1Oc1ncc(Br)cn1 (stereo not given)	-	-	.	-	-	-
O=C(N/N=C/c1cccc([N+](=O)[O-])c1)C1CC(=O)N(c2ccc(F)cc2)C1 (stereo not given)	-	-	-	-	-	-
COc1ccc(/C=C2/SC(=O)N(NS(=O)(=O)c3ccccc3)C2=S)cc1OC	-	.	-	78.9	-	-
C=C(CN(C)C)C(=O)c1cc(C)ccc1C	-	-	-	-	-	-
O=S(=O)(Nc1nc2ccccc2nc1Cl)c1ccc(Br)cc1	-	.	-	-	-	-
CCOC(=O)C1=C(C)C/C(=N\NC(=O)c2ccccc2O)CC1	-	86.3	.	-	-	-
C=C(NC(=O)C(=C)NC(=O)c1csc(C2=NC3c4csc(n4)C4NC(=O)c5csc(n5)C(C(C)(O)C(C)O)NC(=O)C5CSC(=N5)/C(=C/C)NC(=O)C(C(C)O)NC(=O)c5csc(n5)C3(CC2)NC(=O)C(C)NC(=O)C(=C)NC(=O)C(=C)NC(=O)C(C(C)C)NC2C=Cc3c(C(C)O)cc(nc3C2O)C(=O)OC4C)n1)C(N)=O (stereo not given)	-	-	-	-	17.5	-
O=C1CSC(=S)N1/N=C/c1cc(Br)c(O)c(Br)c1	-	58.9	-	-	-	-
Cn1c(=O)c2nc(-c3ccccc3)c(-c3ccccc3)nc2n(C)c1=O	-	65.8	-	-	-	-
SMILES	CAL PDZ FP-1	CAL PDZ FP-2	DYRK1A inh	Rtt109 Vps75	dFosB activator	CDK5 p35 inh
CN1CCN(CCCNC(=O)CN2C(=O)COc3ccccc32)CC1	-	.	-	-	-	-
Cc1ccc2c(CC(=O)N3CCN(S(=O)(=O)c4ccc5c(c4)OCCO5)CC3)coc2c1	-	58	-	-	-	-
COc1ccc(C(=O)O/N=C(\N)c2ccccc2)cc1OC	.	42.9	-	-	-	-
CCN(CC)CCCNc1ncnc2ccccc12	-	-	-	-	-	-
O=C1/C(=C/c2ccc([N+](=O)[O-])cc2)C=C(c2ccccc2)N1c1ccc(O)cc1	-	-	-	-	-	-
CN(C(=O)c1cccc(NC(=O)c2ccccc2)c1)C1CCCCC1	-	47.6	-	-	-	-
CCCCNS(=O)(=O)c1ccc2nc(SCC(N)=O)[nH]c2c1	-	-	-	-	-	-
COc1ccc(/C=C2\SC(N)=NC2=O)cc1Br	-	-	-	-	-	-
CCN(CC)c1ccc(C=C2SC(=S)NC2=O)cc1	-	-	.	-	-	-
Oc1[nH]c2ccc(Br)cc2c1N=NC(=S)Nc1ccc(F)cc1	-	-	-	-	-	-
Cc1sc2nc(COC(=O)c3cccc(OC(F)F)c3)[nH]c(=O)c2c1C	-	56.0	-	-	-	-
COc1ccc(NC(=O)c2cc(-c3cc(C)cc(C)c3O)n[nH]2)cc1Cl	-	-	-	-	-	-
CCCc1ccc(C(=O)/C=C/N(C)C)cc1	-	53.3	-	-	-	-
Cc1cc(C)cc(C(=O)N2CC(C)OC(C)C2)c1 (stereo not given)	-	.	-	-	-	-
O=C(Nc1cccc(C(=O)N2CCCCC2)c1)C1CC1	-	80.9	-	-	-	-
O=C(NC1CCCC1)C(c1ccc(F)cc1)N(C(=O)c1csnn1)c1ccccc1 (stereo not given)	-	-	-	52.1	-	-
COc1ccc(CNC(=O)COC(=O)c2ccc(S(=O)(=O)N3CCCCC3)cc2)cc1	-	-	-	51.9	-	-
CCNc1ccc2noc3c2c1C(=O)c1ccccc1-3	43.7	-	.	-	-	-
O=C(CSCc1ccc(Cl)cc1)NN=C1CCCC1	-	72.0	-	-	-	-
COC(=O)c1c(C)nc2nonc2c1N	-	172.5	-	-	-	-
COc1ccccc1C(=O)N/N=C/C(C)=C/c1ccccc1	-	34.6	-	-	-	-
O=C1CN(C(=O)COC(=O)c2cccs2)c2ccccc2N1	-	-	-	-	-	-
CN(C(=O)COC(=O)c1ccc(Br)c(S(=O)(=O)N2CCOCC2)c1)C1CCCCC1	-	+	-	-	-	-
COC(=O)c1cc(OC)c(OC)cc1NC(=O)c1ccccc1	-	-	-	-	-	-
Cn1nc(C(=O)Nc2nc(-c3ccccn3)cs2)c2ccccc2c1=O	-	85.0	-	-	-	-
CCN1CCc2c(sc(NC(=O)Nc3ccc(Cl)c(Cl)c3)c2C(N)=O)C1	-	-	-	-	56.4	-
O=C(COc1ccc(Cl)cc1)Nc1nnc(-c2ccco2)o1	-	45.6	.	-	-	-
CC1c2cccn2CCN1S(=O)(=O)c1ccc(F)cc1 (stereo not given)	-	73.8	-	-	-	-
COc1ccc(N(C(=O)c2csnn2)C(C(=O)NC2CCCC2)c2cccs2)cc1 (stereo not given)	-	44.1	-	-	-	-
